Drawing on ChEMBL document CHEMBL3600315, “Molecular modeling based approach, synthesis, and cytotoxic activity of novel benzoin derivatives targeting phosphoinostide 3-kinase (PI3Kα)” (Bioorg Med Chem Lett, 2015), this text covers Activity for six compounds.

SMILES strings stand for the structures. The source made the active and inactive calls. The rule behind the calls is not given here.

This experiment has as its system HCT-116. The experiment can be described thus: Induction of apoptosis in human HCT116 cells assessed as increase in caspase-3 activity at 700 uM after 24 hrs by DEVD-pNA substrate-based colorimetric assay relative to control. The experiment is classed as functional, cell-based. The method, boiled down:
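HCT116 cells were incubated with each compound for 24 or 48 h. Caspase-3 enzyme activity was measured relative to untreated control cells. Values are means of two independent experiments, with P < 0.05 taken as significant.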
For `O=C(OC(C(=O)c1ccccc1)c1ccccc1)c1ccc(Cl)cc1` (stereo unspecified), the outcome was Active.
As for `O=C(OC(C(=O)c1ccccc1)c1ccccc1)c1cccc(F)c1` (stereo unspecified), the entry is “Active”; as for `O=C(OC(C(=O)c1ccccc1)c1ccccc1)c1ccc(F)cc1` (stereo unspecified), “Active”.
As to `O=C(OC(C(=O)c1ccccc1)c1ccccc1)c1ccc([N+](=O)[O-])cc1` (stereo unspecified), the outcome was Active.
As for `COc1ccc(C(=O)C(O)c2ccc(OC)cc2)cc1` (stereo unspecified), the entry is “Active”.
As for `O=C(OC(C(=O)c1ccccc1)c1ccccc1)c1ccccc1F` (stereo unspecified), the entry is “Active”.
